These results are taken from article PMC11718171 (Biophysics and Physicobiology, 2024).

In experiment [1] the test system is Lg-CD86. The experiment can be described thus: Orthogonality of labeling, Lg-CD86-expressing cells. Format: cell-based, human. To be noted: 10 nM each, simultaneous labeling, HEK293. The method, boiled down:
(§1)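 HEK293A cells in DMEM with 5% FBS, seeded on coverslips and same-day transfected (Lipofectamine 3000, 1 µg total plasmid made up with pCAGGS) with LgBiT-, SNAP- or HaloTag-fused CD86 (1-277). Co-labeled with SF650-FiBiT, SNAP-cell TMR-star and Halo-JF549 in phenol red-free complete DMEM, 15 min, 37°C. Washed thrice, imaged in 0.01% BSA-HBSS. Bright spots counted against coverslip background.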

The test system of experiment [2] is SNAP-CD86. The experiment can be described thus: Orthogonality of labeling, SNAP-CD86-expressing cells. Format: cell-based, human. Particulars: 10 nM each, simultaneous labeling, HEK293. The method in brief:
as §1

A short description of experiment [3]: Non-specific binding on coverslips. Particulars: 10 nM, washed three times with complete phenol red-free DMEM, then BSA-HBSS. The method in brief:
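No cells: fluorescent HiBiT or FiBiT peptide diluted in phenol red-free DMEM with 5% FBS, penicillin, streptomycin and glutamine. Added to a dish containing a glass coverslip and held 15 min at 37°C. Washed three times, mounted in a chamber in HBSS with 0.01% BSA, then imaged at single-molecule level for adsorbed bright spots.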

Experiment [4] concerns LgBiT. To be noted: in vitro, grating-coupled interferometry; ref [27]; cited from earlier work.

Ends that are not written are not given here.

Consider `CN(C)c1ccc2c(-c3cc(C(=O)NCc4ccc(COc5nc(N)nc6nc[nH]c56)cc4)ccc3C(=O)[O-])c3ccc(=[N+](C)C)cc-3oc2c1` [SNAP-TMR], for which the “staining of Lg-CD86-expressing cells” value in experiment [1] was “not by SNAP-TMR nor Halo-JF549”. Besides, in experiment [2], the “labeling of SNAP-CD86-expressing cells” value is “labeled by SNAP-TMR ligand”.

As for TMR-DYKDDDDKGDGSVSGWRLFKKIS [TMR-FiBiT], the “non-specific binding to coverslips” value in experiment [3] is given as “greatly reduced the non-specific binding”.

“HiBiT: HiBiT peptide (~1.3 kDa), NanoLuc fragment (VSGWRLFKKIS; also: TMR label, site not given here)”: in experiment [4], the “on-time of LgBiT-HiBiT interaction” value is on record as ~ 12 min.
